Data reported in ChEMBL document CHEMBL1126019, “Synthesis, stability, and biological evaluation of water-soluble prodrugs of a new echinocandin lipopeptide. Discovery of a potential clinical agent for the treatment of systemic candidiasis and Pneumocystis carinii pneumonia (PCP)” (J Med Chem, 1992).

Experiments:
Rattus norvegicus = species on record: Rattus norvegicus; assay: Minimum effect dose required to reduce the number of alveolor cyst load in rat Pneumocystis carinii pneumonia assay; type: functional
In short: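 Immunosuppressed Sprague-Dawley rats with confirmed infection (5 per dose level) were dosed subcutaneously, 0.15 and 0.60 mg/kg twice daily for 4 days. On day 5, lungs were homogenized and cysts counted microscopically in a known amount of homogenate. MED90 is the dose giving ≥90% cyst reduction versus vehicle sham controls.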

Mus musculus = species on record: Mus musculus; assay: Minimum effect dose required to reduce the number of colony forming units in per gram kidney of mice after being challenged, by tail vein injection, with 5 X l0e4 cells of Candida albicans (MY 1055); type: functional
In short: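 DBA/2 mice (5 per dose level) were infected intravenously and dosed ip with vehicle sham or 1.5, 3.0 or 6.0 mg/kg twice daily for 4 days. On day 7 post-infection, kidneys were cultured on SDA (35 °C, 24 h) and CFU/g counted. MED99 is the dose giving ≥99% CFU/g reduction versus vehicle sham.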

Homo sapiens = species on record: Homo sapiens; assay: Hemolytic potential was determined as the minimum lytic concentration against human red blood cells; type: functional, cell-based
In short: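 Compounds were serially diluted in water containing 10% DMSO and added to whole human blood, then incubated 2 h at 37 °C. Red cell lysis was scored visually, and the lowest lytic concentration was recorded.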

Fungi [1] = assay: Minimum fungicidal concentration against Candida albicans MY 1055; type: functional, organism-based
In short: (§1)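 Clinical isolates in yeast nitrogen base with 1% dextrose, inoculated with about 5×10^3 CFU per well. Drug was tested by 2-fold serial dilution from 128 to 0.06 µg/mL, with growth for 24 h at 35 °C. 1.5-µL aliquots were then spotted onto Sabouraud dextrose agar and incubated at 35 °C for 24 h. MFC was the lowest concentration giving fewer than five colonies per spot. Duplicate determinations.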

Fungi [2] = assay: Minimum fungicidal concentration against Candida tropicalis MY 1012; type: functional, organism-based; in short: as §1
[3] = Inhibitory activity against glucan synthesis; type: functional
Fungi [4] = assay: Minimum fungicidal concentration against Candida albicans MY 1028; type: functional, organism-based; in short: as §1
Fungi [5] = assay: Minimum fungicidal concentration against Candida pseudotropicalis MY 1100; type: functional, organism-based
In short: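 Clinical isolates were inoculated at about 5×10^3 CFU into yeast nitrogen base with 1% dextrose, with drug in 2-fold dilutions from 128 to 0.06 µg/mL, and grown 24 h at 35 °C. Then 1.5 µL aliquots were spotted on Sabouraud dextrose agar and held 24 h at 35 °C. MFC is the lowest concentration giving fewer than five colonies per spot, from duplicate determinations.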

Fungi [6] = assay: Minimum fungicidal concentration against Candida parapsilosis MY 1010; type: functional, organism-based; in short: as §1

Row | SMILES | MED90 (Rattus norvegicus) | MED99 (Mus musculus) | Concentration (Homo sapiens) | Concentration (Fungi [1]) | Concentration (Fungi [2]) | IC50 [3] | Concentration (Fungi [4]) | Concentration (Fungi [5]) | Concentration (Fungi [6])
1 | CCC(C)CC(C)CCCCCCCCC(=O)N[C@H]1C[C@@H](O)[C@@H](O)NC(=O)[C@@H]2[C@@H](O)CCN2C(=O)[C@H]([C@@H](O)CC(N)=O)NC(=O)[C@H]([C@H](O)[C@@H](O)c2ccc(O)cc2)NC(=O)[C@@H]2C[C@@H](O)CN2C(=O)[C@H]([C@@H](C)O)NC1=O (some centres not stated) | 0.15 mg/kg | 3 mg/kg |  |  |  |  |  |  | 
2 | CCC(C)CC(C)CCCCCCCCC(=O)N[C@H]1C[C@@H](O)[C@@H](O)NC(=O)[C@@H]2[C@@H](O)CCN2C(=O)[C@H]([C@@H](O)CC(N)=O)NC(=O)[C@H]([C@H](O)[C@@H](O)c2ccc(OC(=O)CCCC(=O)O)cc2)NC(=O)[C@@H]2C[C@@H](O)CN2C(=O)[C@H]([C@@H](C)O)NC1=O (some centres not stated) | 0.6 mg/kg | 6 mg/kg |  |  |  |  |  |  | 
3 | CCC(C)CC(C)CCCCCCCCC(=O)N[C@H]1C[C@@H](O)[C@@H](O)NC(=O)[C@@H]2[C@@H](O)CCN2C(=O)[C@H]([C@@H](O)CC(N)=O)NC(=O)[C@H]([C@H](O)[C@@H](O)c2ccc(OC(=O)N(C)CC(=O)O)cc2)NC(=O)[C@@H]2C[C@@H](O)CN2C(=O)[C@H]([C@@H](C)O)NC1=O (some centres not stated) | > 0.6 mg/kg | > 6 mg/kg |  |  |  |  |  |  | 
4 | CCC(C)CC(C)CCCCCCCCC(=O)N[C@H]1C[C@@H](O)[C@@H](O)NC(=O)[C@@H]2[C@@H](O)CCN2C(=O)[C@H]([C@@H](O)CC(N)=O)NC(=O)[C@H]([C@H](O)[C@@H](O)c2ccc(OC(=O)NCCN(C)C)cc2)NC(=O)[C@@H]2C[C@@H](O)CN2C(=O)[C@H]([C@@H](C)O)NC1=O.O=C(O)C(F)(F)F (some centres not stated) | 0.6 mg/kg | 6 mg/kg |  |  |  |  |  |  | 
5 | CCC(C)CC(C)CCCCCCCCC(=O)N[C@H]1C[C@@H](O)[C@@H](O)NC(=O)[C@@H]2[C@@H](O)CCN2C(=O)[C@H]([C@@H](O)CC(N)=O)NC(=O)[C@H]([C@H](O)[C@@H](O)c2ccc(OC(=O)NCC(=O)O)cc2)NC(=O)[C@@H]2C[C@@H](O)CN2C(=O)[C@H]([C@@H](C)O)NC1=O (some centres not stated) | > 0.3 mg/kg | > 6 mg/kg |  |  |  |  |  |  | 
6 | CCC(C)CC(C)CCCCCCCCC(=O)N[C@H]1C[C@@H](O)[C@@H](O)NC(=O)[C@@H]2[C@@H](O)CCN2C(=O)[C@H]([C@@H](O)CC(N)=O)NC(=O)[C@H]([C@H](O)[C@@H](O)c2ccc(OC(=O)CN)cc2)NC(=O)[C@@H]2C[C@@H](O)CN2C(=O)[C@H]([C@@H](C)O)NC1=O.Cl (some centres not stated) | 0.6 mg/kg | 3 mg/kg |  |  |  |  |  |  | 
7 | CCC(C)CC(C)CCCCCCCCC(=O)N[C@H]1C[C@@H](O)[C@@H](O)NC(=O)[C@@H]2[C@@H](O)CCN2C(=O)[C@H]([C@@H](O)CC(N)=O)NC(=O)[C@H]([C@H](O)[C@@H](O)c2ccc(OC(=O)CCCC(=O)O)cc2)NC(=O)[C@@H]2C[C@@H](O)CN2C(=O)[C@H]([C@H](C)O)NC1=O (some centres not stated) |  |  | > 400 µg/mL | 0.5 µg/mL | 0.5 µg/mL | 1 µM | 0.5 µg/mL | 2 µg/mL | 
8 | CCC(C)CC(C)CCCCCCCCC(=O)N[C@H]1C[C@@H](O)[C@@H](O)NC(=O)[C@@H]2[C@@H](O)CCN2C(=O)[C@H]([C@@H](O)CC(N)=O)NC(=O)[C@H]([C@H](O)[C@@H](O)c2ccc(OC(=O)CCN)cc2)NC(=O)[C@@H]2C[C@@H](O)CN2C(=O)[C@H]([C@@H](C)O)NC1=O.Cl (some centres not stated) | 0.15 mg/kg | 6 mg/kg |  |  |  |  |  |  | 
9 | CCC(C)CC(C)CCCCCCCCC(=O)N[C@H]1C[C@@H](O)[C@@H](O)NC(=O)[C@@H]2[C@@H](O)CCN2C(=O)[C@H]([C@@H](O)CC(N)=O)NC(=O)[C@H]([C@H](O)[C@@H](O)c2ccc(O)cc2)NC(=O)[C@@H]2C[C@@H](O)CN2C(=O)[C@H]([C@H](C)O)NC1=O (some centres not stated) |  |  | > 400 µg/mL | 0.25 µg/mL | 0.06 µg/mL | 0.07 µM | 0.125 µg/mL | 2 µg/mL | 4 µg/mL
10 | CCC(C)CC(C)CCCCCCCCC(=O)N[C@H]1C[C@@H](O)[C@@H](O)NC(=O)[C@@H]2[C@@H](O)CCN2C(=O)[C@H]([C@@H](O)CC(N)=O)NC(=O)[C@H]([C@H](O)[C@@H](O)c2ccc(OC(=O)CCN)cc2)NC(=O)[C@@H]2C[C@@H](O)CN2C(=O)[C@H]([C@H](C)O)NC1=O (some centres not stated) |  |  | 100 µg/mL | 1 µg/mL | 0.5 µg/mL | 0.2 µM | 1 µg/mL |  | 16 µg/mL
11 | CCC(C)CC(C)CCCCCCCCC(=O)N[C@H]1C[C@@H](O)[C@@H](O)NC(=O)[C@@H]2[C@@H](O)CCN2C(=O)[C@H]([C@@H](O)CC(N)=O)NC(=O)[C@H]([C@H](O)[C@@H](O)c2ccc(OC(=O)OCCN(C)C)cc2)NC(=O)[C@@H]2C[C@@H](O)CN2C(=O)[C@H]([C@@H](C)O)NC1=O.O=C(O)C(F)(F)F (some centres not stated) | 0.6 mg/kg | 6 mg/kg |  |  |  |  |  |  | 
12 | CCC(C)CC(C)CCCCCCCCC(=O)N[C@H]1C[C@@H](O)[C@@H](O)NC(=O)[C@@H]2[C@@H](O)CCN2C(=O)[C@H]([C@@H](O)CC(N)=O)NC(=O)[C@H]([C@H](O)[C@@H](O)c2ccc(OC(=O)NCC(=O)O)cc2)NC(=O)[C@@H]2C[C@@H](O)CN2C(=O)[C@H]([C@H](C)O)NC1=O (some centres not stated) |  |  | > 400 µg/mL | 4 µg/mL | 8 µg/mL | > 10 µM | 4 µg/mL | 32 µg/mL | 
13 | CCC(C)CC(C)CCCCCCCCC(=O)N[C@H]1C[C@@H](O)[C@@H](O)NC(=O)[C@@H]2[C@@H](O)CCN2C(=O)[C@H]([C@@H](O)CC(N)=O)NC(=O)[C@H]([C@H](O)[C@@H](O)c2ccc(OC(=O)CN)cc2)NC(=O)[C@@H]2C[C@@H](O)CN2C(=O)[C@H]([C@H](C)O)NC1=O (some centres not stated) |  |  | 100 µg/mL | 0.5 µg/mL | < 0.06 µg/mL | 0.05 µM | 1 µg/mL | 2 µg/mL | 
14 | CCC(C)CC(C)CCCCCCCCC(=O)N[C@H]1C[C@@H](O)[C@@H](O)NC(=O)[C@@H]2[C@@H](O)CCN2C(=O)[C@H]([C@@H](O)CC(N)=O)NC(=O)[C@H]([C@H](O)[C@@H](O)c2ccc(OC(=O)NCCC(=O)O)cc2)NC(=O)[C@@H]2C[C@@H](O)CN2C(=O)[C@H]([C@@H](C)O)NC1=O (some centres not stated) | > 0.6 mg/kg | > 6 mg/kg |  |  |  |  |  |  | 
15 | CCC(C)CC(C)CCCCCCCCC(=O)N[C@H]1C[C@@H](O)[C@@H](O)NC(=O)[C@@H]2[C@@H](O)CCN2C(=O)[C@H]([C@@H](O)CC(N)=O)NC(=O)[C@H]([C@H](O)[C@@H](O)c2ccc(OC(=O)NCCN(C)C)cc2)NC(=O)[C@@H]2C[C@@H](O)CN2C(=O)[C@H]([C@H](C)O)NC1=O (some centres not stated) |  |  | 25 µg/mL | 1 µg/mL | 1 µg/mL | 1 µM | 1 µg/mL | 64 µg/mL | 
16 | CCC(C)CC(C)CCCCCCCCC(=O)N[C@H]1C[C@@H](O)[C@@H](O)NC(=O)[C@@H]2[C@@H](O)CCN2C(=O)[C@H]([C@@H](O)CC(N)=O)NC(=O)[C@H]([C@H](O)[C@@H](O)c2ccc(OC(=O)N(C)CC(=O)O)cc2)NC(=O)[C@@H]2C[C@@H](O)CN2C(=O)[C@H]([C@H](C)O)NC1=O (some centres not stated) |  |  | 25 µg/mL | 2 µg/mL | 1 µg/mL | > 1 µM | 2 µg/mL | 8 µg/mL | 
17 | CCC(C)CC(C)CCCCCCCCC(=O)N[C@H]1C[C@@H](O)[C@@H](O)NC(=O)[C@@H]2[C@@H](O)CCN2C(=O)[C@H]([C@@H](O)CC(N)=O)NC(=O)[C@H]([C@H](O)[C@@H](O)c2ccc(OC(=O)NCCC(=O)O)cc2)NC(=O)[C@@H]2C[C@@H](O)CN2C(=O)[C@H]([C@H](C)O)NC1=O (some centres not stated) |  |  | > 400 µg/mL | 128 µg/mL | 128 µg/mL | > 10 µM | 128 µg/mL |  | > 128 µg/mL
